Assay results as given in ChEMBL document CHEMBL2424622, “Development of amino-pyrimidine inhibitors of c-Jun N-terminal kinase (JNK): kinase profiling guided optimization of a 1,2,3-benzotriazole lead” (Bioorg Med Chem Lett, 2013).

What was measured:
[1] = target: Myosin light chain kinase 2, skeletal/cardiac muscle (Homo sapiens) (UniProt Q9H1R3); test: Competitive binding affinity to MYLK2 (unknown origin) at 10 uM in presence of ATP relative to control
Summary of the method: (§1)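 In vitro ATP-site competition binding assay across a diverse panel of 128 kinases, with compound tested at a single concentration. Kinase selectivity scores (S15) were calculated from the panel profiles.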

[2] = target: Serine/threonine-protein kinase PAK 3 (Homo sapiens) (UniProt O75914); test: Competitive binding affinity to PAK3 (unknown origin) at 10 uM in presence of ATP relative to control; summary of the method: as §1
[3] = target: Ephrin type-A receptor 4 (Homo sapiens) (UniProt P54764); test: Competitive binding affinity to EPHA4 (unknown origin) at 10 uM in presence of ATP relative to control
Summary of the method: (§2)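 In vitro ATP-site competition binding assay, part of profiling against a diverse panel of 128 kinases. Each compound was tested at a single concentration of 10 µM. Kinome selectivity was summarized as S15 selectivity scores.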

[4] = target: Calcium/calmodulin-dependent protein kinase type 1 (Homo sapiens, UniProt Q14012); test: Competitive binding affinity to CAMK1 (unknown origin) at 10 uM in presence of ATP relative to control
[5] = target: Vascular endothelial growth factor receptor 2 (Homo sapiens) (UniProt P35968); test: Competitive binding affinity to VEGFR2 (unknown origin) at 10 uM in presence of ATP relative to control; summary of the method: as §1
[6] = target: Mitogen-activated protein kinase 9 (Homo sapiens, UniProt P45984); test: Competitive binding affinity to JNK2 (unknown origin) at 10 uM in presence of ATP relative to control
Summary of the method: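 In vitro ATP-site competition binding assay across a diverse panel of 128 kinases, with each compound tested at a single concentration. Kinase binding is expressed relative to control.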

[7] = target: Receptor tyrosine-protein kinase erbB-4 (Homo sapiens) (UniProt Q15303); test: Competitive binding affinity to ERBB4 (unknown origin) at 10 uM in presence of ATP relative to control; summary of the method: as §2
[8] = target: Serine/threonine-protein kinase 33 (Homo sapiens) (UniProt Q9BYT3); test: Competitive binding affinity to STK33 (unknown origin) at 10 uM in presence of ATP relative to control
[9] = target: Casein kinase I isoform epsilon (Homo sapiens) (UniProt P49674); test: Competitive binding affinity to CSNK1E (unknown origin) at 10 uM in presence of ATP relative to control
[10] = target: Tyrosine-protein kinase ABL1 (Homo sapiens) (UniProt P00519); test: Competitive binding affinity to ABL1 (unknown origin) at 10 uM in presence of ATP relative to control
[11] = target: Bone morphogenetic protein receptor type-1A (Homo sapiens) (UniProt P36894); test: Competitive binding affinity to BMPR1A (unknown origin) at 10 uM in presence of ATP relative to control
[12] = target: T1, Serine/threonine-protein kinase PLK4 (Homo sapiens) (UniProt O00444); test: Competitive binding affinity to PLK4 (unknown origin) at 10 uM in presence of ATP relative to control; summary of the method: as §1
T1 sequence (whole entry): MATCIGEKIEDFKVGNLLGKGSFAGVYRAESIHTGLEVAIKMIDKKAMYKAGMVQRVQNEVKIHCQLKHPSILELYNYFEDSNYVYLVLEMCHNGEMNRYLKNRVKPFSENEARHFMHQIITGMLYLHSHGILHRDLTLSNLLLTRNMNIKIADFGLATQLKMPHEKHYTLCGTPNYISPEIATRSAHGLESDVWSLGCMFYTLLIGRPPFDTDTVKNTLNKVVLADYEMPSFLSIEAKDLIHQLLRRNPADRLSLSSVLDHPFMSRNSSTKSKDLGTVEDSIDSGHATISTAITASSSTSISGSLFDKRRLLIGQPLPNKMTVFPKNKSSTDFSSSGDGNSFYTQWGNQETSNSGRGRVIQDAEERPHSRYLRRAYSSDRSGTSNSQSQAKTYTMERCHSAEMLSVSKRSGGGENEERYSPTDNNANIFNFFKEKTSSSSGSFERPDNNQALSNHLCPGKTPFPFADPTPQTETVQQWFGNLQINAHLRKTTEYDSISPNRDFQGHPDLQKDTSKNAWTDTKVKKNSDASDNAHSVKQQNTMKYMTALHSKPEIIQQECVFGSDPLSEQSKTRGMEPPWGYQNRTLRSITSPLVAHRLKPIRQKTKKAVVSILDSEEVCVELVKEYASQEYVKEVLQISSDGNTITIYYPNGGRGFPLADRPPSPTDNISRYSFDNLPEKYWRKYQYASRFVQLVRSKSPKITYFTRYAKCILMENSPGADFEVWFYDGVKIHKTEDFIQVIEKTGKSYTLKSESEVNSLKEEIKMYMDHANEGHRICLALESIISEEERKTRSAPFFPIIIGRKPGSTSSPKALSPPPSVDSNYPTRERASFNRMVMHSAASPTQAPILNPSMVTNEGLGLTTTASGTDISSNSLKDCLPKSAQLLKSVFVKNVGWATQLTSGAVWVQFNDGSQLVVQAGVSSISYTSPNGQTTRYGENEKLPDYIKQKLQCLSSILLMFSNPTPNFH

[13] = target: Calcium/calmodulin-dependent protein kinase kinase 1 (Homo sapiens) (UniProt Q8N5S9); test: Competitive binding affinity to CAMKK1 (unknown origin) at 10 uM in presence of ATP relative to control
[14] = target: Proto-oncogene tyrosine-protein kinase Src (Homo sapiens) (UniProt P12931); test: Competitive binding affinity to SRC (unknown origin) at 10 uM in presence of ATP relative to control; summary of the method: as §1
[15] = target: Serine/threonine-protein kinase pim-1 (Homo sapiens) (UniProt P11309); test: Competitive binding affinity to PIM1 (unknown origin) at 10 uM in presence of ATP relative to control
[16] = target: Cyclin-dependent kinase 2/cyclin E1 (Homo sapiens, UniProt P24941); test: Inhibition of human recombinant CDK2/GST-tagged cyclin E expressed in baculovirus infected insect cells assessed as inhibition of 6XHis-tagged retinoblastoma protein (386 to 928) phosphorylation after 30 mins by scintillation counting analysis in presence of [gamma-33P]-ATP
Summary of the method: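 CDK2 activity was measured as phosphorylation of a 6-histidine-tagged truncated retinoblastoma protein (amino acids 386–928) using [γ-33P]ATP.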

[17] = target: MAP/microtubule affinity-regulating kinase 3 (Homo sapiens) (UniProt P27448); test: Competitive binding affinity to MARK3 (unknown origin) at 10 uM in presence of ATP relative to control
[18] = target: Serine/threonine-protein kinase 24 (Homo sapiens) (UniProt Q9Y6E0); test: Competitive binding affinity to MST3 (unknown origin) at 10 uM in presence of ATP relative to control

| Structure (SMILES) | inhibition [1] | inhibition [2] | inhibition [3] | inhibition [4] | inhibition [5] | inhibition [6] | inhibition [7] | inhibition [8] | inhibition [9] | inhibition [10] | inhibition [11] | inhibition [12] | inhibition [13] | inhibition [14] | inhibition [15] | IC50 [16] | inhibition [17] | inhibition [18] |
| --- | --- | --- | --- | --- | --- | --- | --- | --- | --- | --- | --- | --- | --- | --- | --- | --- | --- | --- |
| O[C@H]1CC[C@H](Nc2nccc(-c3n[nH]c4ccccc34)n2)CC1 | 84% | 99% | < 50% | 98% | 91% | 93% | < 50% | 98% | 100% | < 50% | < 50% | 100% | 85% | 78% | 99% | – | – | – |
| O[C@H]1CC[C@H](Nc2nccc(-n3ccc4ccccc43)n2)CC1 | < 50% | < 50% | < 50% | 73% | < 50% | 99% | < 50% | < 50% | 85% | < 50% | < 50% | < 50% | < 50% | < 50% | 76% | – | < 50% | 83% |
| O=C([C@H]1CC[C@H](Nc2nccc(-n3nnc4ccccc43)n2)CC1)N1CCOCC1 | < 50% | < 50% | < 50% | < 50% | < 50% | 98% | < 50% | – | 95% | 92% | – | 71% | < 50% | < 50% | – | 2000 nM | – | – |
| CS(=O)(=O)CCCOc1cccc2c1ccn2-c1ccnc(N[C@H]2CC[C@H](C(=O)N3CCC(O)CC3)CC2)n1 | – | – | – | > 85% | – | > 85% | – | – | – | – | – | – | – | – | – | – | – | – |

Next, values leading:

| inhibition [1] | inhibition [2] | inhibition [3] | inhibition [4] | inhibition [5] | inhibition [6] | inhibition [7] | inhibition [8] | inhibition [9] | inhibition [10] | inhibition [11] | inhibition [12] | inhibition [13] | inhibition [14] | inhibition [15] | IC50 [16] | inhibition [17] | inhibition [18] | Structure (SMILES) |
| --- | --- | --- | --- | --- | --- | --- | --- | --- | --- | --- | --- | --- | --- | --- | --- | --- | --- | --- |
| 73% | 90% | < 50% | 89% | < 50% | 100% | < 50% | – | 100% | < 50% | – | < 50% | < 50% | < 50% | – | 360 nM | – | – | N[C@H]1CC[C@H](Nc2nccc(-n3nnc4ccccc43)n2)CC1 |
| < 50% | 76% | < 50% | < 50% | < 50% | 99% | < 50% | 75% | 100% | < 50% | < 50% | < 50% | < 50% | < 50% | 87% | 430 nM | < 50% | 78% | O[C@H]1CC[C@H](Nc2nccc(-n3nnc4ccccc43)n2)CC1 |
| < 50% | 75% | < 50% | 76% | < 50% | 99% | < 50% | 78% | 94% | < 50% | < 50% | 63% | < 50% | < 50% | 96% | – | < 50% | 78% | O[C@H]1CC[C@H](Nc2nccc(-n3ncc4ccccc43)n2)CC1 |
